Sampled rows, rich in hits. Any-hit rate of the full collection: about 2.2%.
PTEN del growth: suppresses growth of cells with PTEN deletion | HCT116 PTEN-null viability, CellTiter-Glo, 60 h; stronger effect = lower value | viability, % at 10 µM | 140,000 tested, 1.2% active | AID 827;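 active = viability at or below a set limit, 4 SD under the median of all tested compounds, cut at about 3.7% in these data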;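 also: PTEN knockout HCT116 line with beta catenin targeted HCT116 as companion control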
Autophagy mod: alters autophagy in cells. 190,000 tested, 0.98% active. calls only at 10 µM (by protocol). MEF GFP-LC3 puncta imaging; test concentration mostly 10 µM;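 active = percentage of spot-positive cells more than 3 SD above its plate mean, without a fluorescence outlier flag or 80% toxicity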
Dynein cargo inh: blocks dynein driven cargo transport along microtubules. 3617.4 mouse cells, GR-EGFP nuclear translocation imaging; test concentration mostly 20 µM; stimulated with dexamethasone, 1 µM; stronger effect = lower value. z-score, hits read low. 220,000 tested, 0.47% active. AID 1381;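 active = plate z-score of nuclear minus cytoplasmic receptor signal below a set negative limit, without overly bright fluorescence or cell loss, cut at about -3.5 in these data, passing the limit was not always enough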;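 also: z-score of nuclear minus cytoplasmic ring GR-EGFP intensity difference per well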
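Buffer or medium: tet-free medium with charcoal-stripped serum / Also added: dexamethasone agonist, 1.0 µM final, for 30 min / Timing: induction 48 h, compound 1 h, agonist 30 min / Measured by: high-content fluorescence imaging after fixation / Read-out: nuclear-to-cytoplasmic GR-EGFP distribution per well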
sdo1 growth: compounds rescuing growth of sdo1-depleted yeast, bone marrow failure model; 140,000 tested, 0.21% active; S. cerevisiae sdo1-depleted JHY4D growth rescue, OD600 30 h; stronger effect = higher value; pdr5 snq2 efflux-pump mutant strain; z-score at 10 µM;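 active = z-score above 3 at both the 24 hr and the 30 hr optical density reads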
HCT116 bCat-KO: beta-catenin-lacking colon tumor cell growth suppression | HCT116 beta-catenin knockout viability, CellTiter-Glo, 60 h; stronger effect = lower value | viability, % at 10 µM | 140,000 tested, 1.5% active;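 active = viability at or under a set limit, the compound median less 4 SD, cut at about 6% in these data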
A number is an active result; n = inactive; x = not tested or not shown; + = active, no number.

SMILES	PTEN del growth	Autophagy mod	Dynein cargo inh	sdo1 growth	HCT116 bCat-KO
COc1ccc(Br)cc1/C=N/NC(=O)c1ccco1	x	n	n	x	x
CC1CC(C)CN(C(=O)c2ccncc2)C1 (centres undefined)	n	n	n	n	n
COc1ccc(C(=O)N/N=C/c2sc3ccccc3c2O)cc1	3.5	n	n	n	3.3
Cc1cc(C)c[n+](C2=C([O-])c3ccccc3C(=O)/C2=N\S(=O)(=O)c2cccs2)c1	n	n	n	n	n
O=C(CCS(=O)(=O)c1ccccc1)Nc1nc2c(s1)COc1ccccc1-2	1.8	n	n	n	3.1
COCCNC(=O)C(NC(=O)C1CCC(C)CC1)C(C)C (centres undefined)	x	n	n	x	x
Clc1cccc2c1Sc1ccccc1CC2N1CCNCC1 (centres undefined)	0.8	n	n	n	1.0
O=C(Nc1ccc(OC(F)(F)F)cc1)Nc1cccc([N+](=O)[O-])c1	3.5	n	n	n	2.9
CC(C)Cc1nc2oc3c(Cl)ncnc3c2c2c1CCC2	0.8	n	n	n	0.9
Cc1cc2ccccn2c1C(=O)c1ccc([N+](=O)[O-])o1	x	+	n	x	x
O=C(CSc1nnc(-c2ccncc2)n1Cc1ccco1)Nc1ccccc1Cl	n	n	n	n	n
O=C(Nc1ccc(Cl)c(Cl)c1)OCCNC(=O)c1ccncc1	x	n	n	x	x
O=C(OCn1ncc(Cl)c(Cl)c1=O)c1ccc(C(F)(F)F)cc1	n	n	n	n	3.4
COc1cccc(N2CCN(c3ncnc4c3[nH]c3ccccc34)CC2C)c1 (centres undefined)	n	n	n	n	4.7
COc1ccc(C2C(C(=O)Nc3ccccc3OC)=C(C)Nc3ncnn32)cc1 (centres undefined)	n	+	n	n	n
Cc1ccc(/C(=N\O)c2oc3c(C)c4oc(=O)cc(C)c4cc3c2C)cc1	2.6	n	n	n	2.0
Cc1ccc2nc(Cl)c(CNCc3ccccc3)cc2c1	x	n	n	x	x
COc1ccc(NC(=O)c2ccc(NCCN3C(=O)CCC3=O)c([N+](=O)[O-])c2)cc1	x	n	n	x	x
COc1ccccc1NC(=O)C1=C(C)Nc2ncnn2C1c1cccs1 (centres undefined)	n	n	n	n	n
Cc1ccccc1CN(C)CC(=O)NC(C)CCc1ccccc1 (centres undefined)	x	+	n	x	x
c1ccc2c(c1)[nH]c1c(N3CCC4(CC3)OCCO4)ncnc12	n	n	n	n	n
CCCCN(CC)CCCNC(=S)Nc1ccc2nc(N3CCN(C)CC3)cc(C)c2c1	x	+	n	x	x
c1ccc(C2c3c(ccc4ccccc34)Oc3ncn4nc(-c5ccco5)nc4c32)cc1 (centres undefined)	n	n	n	n	n
COc1c(C)cc(Br)cc1C(=O)Nc1ccc(Cc2ccncc2)cc1	x	+	n	x	x
Cc1ccc(-c2cc3cccc[n+]3cc2-c2ccc(C)cc2)cc1	n	n	n	n	3.2
SMILES	PTEN del growth	Autophagy mod	Dynein cargo inh	sdo1 growth	HCT116 bCat-KO
Oc1c(C=Nc2cccc3cccnc23)sc2ccccc12	3.8	+	n	n	3.0
Cc1cccc(Cn2nnc3c2C(=O)c2ccccc2C3=O)c1	3.0	n	n	n	4.5
O=C(NC12CC3CC(CC(C3)C1)C2)c1ccc(S(=O)(=O)N2CCOCC2)cc1	n	n	n	n	n
O=C(NCc1ccncc1)c1cccc(F)c1	n	n	n	n	n
Fc1cccc(Cl)c1Cn1nnc2c(NCc3ccncc3)ncnc21	x	n	n	x	x
COc1ccc(N2CCN(Cc3nc(N)nc(Nc4ccc(C)c(Cl)c4)n3)CC2)cc1	1.4	n	n	n	0.8
CC(c1nc2ccccc2o1)N1C(=O)c2ccccc2C1=O (centres undefined)	n	n	n	n	n
COc1ccc(-n2c(C)cc(/C=C3\SC(=S)N(Cc4ccco4)C3=O)c2C)cc1	n	+	n	n	n
CC(=O)Nc1ccc(NC2=C/C(=N/S(=O)(=O)c3cccs3)c3ccccc3C2=O)cc1	x	+	n	x	x
O=C(Nc1c(C(=O)c2ccccc2)oc2ccccc12)c1cc(-c2ccccc2O)n[nH]1	1.8	n	n	n	1.9
CCC(=O)OCCNc1cc(Sc2nc3ccccc3s2)c2nonc2c1[N+](=O)[O-]	3.7	n	n	n	4.1
CCN1CCN(Cc2ccc(NC(=O)Nc3cccs3)cc2)CC1	n	n	n	n	n
O=C(Nc1ccc2nn(-c3ccccc3)nc2c1)c1ccco1	n	n	n	n	n
CCn1nc(C)c(NS(=O)(=O)c2ccccc2)c1C	n	n	n	n	n
COc1ccc2[nH]c3c(N4CC(C)OC(C)C4)ncnc3c2c1 (centres undefined)	n	n	n	n	n
CC1C/C(=C/c2ccncc2)C(=O)/C(=C/c2ccncc2)C1 (centres undefined)	x	n	-6.02	x	x
Cc1ccc2[nH]c3c(N4CCCCCC4)ncnc3c2c1	n	n	n	n	5.1
O=C(CSc1nc(Nc2ccccc2)nc(N2CCOCC2)n1)N1CCc2ccccc21	n	n	n	n	n
COc1ccc(C(=O)N/N=C/c2cc3ccccc3[nH]c2=S)cc1	n	n	n	n	n
CCCCn1c(NC(=O)c2ccccc2)c(C#N)c2nc3ccccc3nc21	n	n	n	n	n
CCCCC[n+]1ccn(C2=C([O-])c3ccccc3C(=O)/C2=N\S(=O)(=O)c2ccccc2)c1	n	n	n	n	3.3
Clc1cccc(/C(Cc2nc3ccccc3[nH]2)=N\Nc2ccccc2)c1	n	n	n	n	n
Cc1cccc2sc(NNC(=O)c3cc(-c4cccs4)nc4ccccc34)nc12	n	n	n	n	2.3
COc1ccc(C(=O)C2CCCN(C(=O)c3cc(C)nc(C)n3)C2)cc1OC (centres undefined)	x	n	n	x	x
CC(=O)OCC1OC(Nc2cccc(C)c2)C(OC(C)=O)C(OC(C)=O)C1OC(C)=O (centres undefined)	n	n	n	n	n
SMILES	PTEN del growth	Autophagy mod	Dynein cargo inh	sdo1 growth	HCT116 bCat-KO
CCOc1cc(C(N)=O)cc(Br)c1OCc1ccccc1	x	n	n	x	x
COc1ccc(-c2c(C)oc3c(CN4CCN(C)CC4)c(O)ccc3c2=O)cc1	n	+	n	n	n
O=C(Cn1c(NCCO)nc2ccccc21)NCC1CCCO1 (centres undefined)	x	+	n	x	x
O=C(NC(NC(=S)Nc1ccccc1)C(Cl)(Cl)Cl)c1cccc(Cl)c1 (centres undefined)	2.0	n	n	n	2.6
Cc1nn(-c2ccccc2)c(C)c1NC(=O)COc1ccc2ccccc2c1	n	n	n	n	n
COC(=O)N/N=C/c1ccc([N+](=O)[O-])s1	n	n	n	n	n
Cc1ccsc1C(=O)N1CC(=O)Nc2ccccc21	n	n	n	n	n
CC1CCC/C=C/C(=O)c2c(O)cc(O)cc2CC(=O)O1 (centres undefined)	x	x	-4.52	x	x
CCCC/C(O)=C1\C(=O)CCCC1=NCCc1c(C)[nH]c2ccccc12	x	x	n	x	x
Cc1cccc(-n2nc(C(=O)c3ccco3)cc(-c3nc4ccccc4[nH]3)c2=N)c1	n	n	n	n	n
